Assay [1] deals with Bacillus cereus. The assay can be described thus: Antibacterial activity against Bacillus cereus after 16 hrs by broth dilution method. It is filed as functional. The gist of the method:
(§1)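 Compound stocks at 1 mg/mL in DMF, serially twofold diluted in trypticase soya broth tubes. Organisms were grown 6 h at 37 °C in trypticase soya broth, adjusted to McFarland […] (10^8 cfu/mL) in PBS, then diluted 10^3-fold in broth to 10^5 cfu/mL; 1 mL of this inoculum was added per tube. Tubes were incubated 16 h at 37 °C, with inoculum and broth controls. MIC was read as the lowest concentration with no visible growth.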
Background: In broth dilution the organism is exposed to a series of concentrations in liquid medium.

Assay [2] has as its system Escherichia coli. As to the kind of experiment: Antibacterial activity against Escherichia coli after 16 hrs by broth dilution method. The format is functional. Summed up:
as §1

The subject of assay [3] is Pseudomonas aeruginosa. As to the kind of experiment: Antibacterial activity against Pseudomonas aeruginosa after 16 hrs by broth dilution method. It is filed as functional. Summed up:
as §1

In assay [4] the test system is Staphylococcus aureus. As to the kind of experiment: Antibacterial activity against Staphylococcus aureus after 16 hrs by broth dilution method. The format is functional. Summed up: as §1
Assay [5] concerns Candida albicans. As to the kind of experiment: Antifungal activity against Candida albicans after 16 hrs by broth dilution method. It is filed as functional. Summed up:
as §1

Assay [6] relates to HT-29. As to the kind of experiment: Cytotoxicity against human HT-29 cells after 48 hrs by MTT assay. The format is functional, cell-based. The following applies: HT-29, 48 h. Summed up: (§2)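 Cells seeded at 1 x 10^4 per well (viability by Trypan blue exclusion) and treated in triplicate at 100, 50, 25 and […], 48 h at 37 °C, 5% CO2. Medium was then replaced with serum-free DMEM plus MTT for 3 h. Formazan was dissolved in DMSO for 15 min at 37 °C and read at 570 nm. % cell death was taken relative to vehicle (DMSO) control, and IC50 derived from it.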
On the technique in general: Tetrazolium dyes change colour on reduction, which living cells bring about.

Assay [7] concerns HT-29. The assay can be described thus: Cytotoxicity against human HT-29 cells assessed as cell death at 25 uM after 48 hrs by MTT assay. The format is functional. The following applies: pooled result: one value given for 2 cell lines, strains, targets or settings. Summed up: (§3)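 Both cell lines were seeded at 1×10⁴ cells per well, with viability checked first by trypan blue exclusion. Compounds were tested in triplicate for 48 h at 37 °C in 5% CO₂. Medium was then replaced with serum-free DMEM, MTT was added, and plates were held 3 h at 37 °C. Formazan was dissolved in DMSO for 15 min and read at 570 nm. % cell death = (A_DMSO − A_sample)/A_DMSO × 100.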

The test system of assay [8] is HT-29. The assay can be described thus: Cytotoxicity against human HT-29 cells assessed as cell death at 12.5 uM after 48 hrs by MTT assay. The format is functional. The following applies: pooled result: one value given for 2 cell lines, strains, targets or settings. Summed up:
as §3

The test system of assay [9] is RAW264.7. As to the kind of experiment: Cytotoxicity against mouse RAW264.7 cells assessed as cell death at 25 uM after 48 hrs by MTT assay. It is filed as functional. The following applies: pooled result: one value given for 2 cell lines, strains, targets or settings. Summed up: as §3
The test system of assay [10] is RAW264.7. As to the kind of experiment: Cytotoxicity against mouse RAW264.7 cells after 48 hrs by MTT assay. It is filed as functional, cell-based. The following applies: RAW264.7, 48 h. The gist of the method:
as §2

The subject of assay [11] is RAW264.7. The assay can be described thus: Cytotoxicity against mouse RAW264.7 cells assessed as cell death at 100 uM after 48 hrs by MTT assay. The format is functional. The following applies: pooled result: one value given for 2 cell lines, strains, targets or settings. Summed up:
as §3

Assay [12] concerns RAW264.7. The assay can be described thus: Cytotoxicity against mouse RAW264.7 cells assessed as cell death at 12.5 uM after 48 hrs by MTT assay. It is filed as functional. The following applies: pooled result: one value given for 2 cell lines, strains, targets or settings. The gist of the method: as §3
Assay [13] relates to RAW264.7. As to the kind of experiment: Cytotoxicity against mouse RAW264.7 cells assessed as cell death at 50 uM after 48 hrs by MTT assay. The format is functional. The following applies: pooled result: one value given for 2 cell lines, strains, targets or settings. Summed up: as §3
Assay [14] concerns RAW264.7. The assay can be described thus: Cytotoxicity against mouse RAW264.7 cells assessed as cell death at 2.5 uM after 48 hrs by MTT assay. It is filed as functional.
Assay [15] relates to HT-29. The assay can be described thus: Cytotoxicity against human HT-29 cells assessed as cell death at 2.5 uM after 48 hrs by MTT assay. It is filed as functional.

Molecules are shown by their SMILES. In brackets after ≈: the same amount, converted by molar mass. Activity calls are given as the source filed them. The calls are words filed in the database; no cut-off is given here. Some results are limits rather than exact numbers.

A word on the MIC: it is the least concentration at which growth counts as inhibited. A lower MIC goes with inhibition by little substance. In the case of `CC1(C)S[C@@H]2[C@H](NC(=O)Cc3ccccc3)C(=O)N2[C@H]1C(=O)O` [PENICILLIN G], the minimum inhibitory concentration (MIC) in assay [1], in assay [2], in assay [3] and in assay [4] was 0.12 µg/mL (≈ 0.359 µM) each time.

One may read the IC50 as the concentration that gives 50% inhibition. In the case of `CS(=O)(=O)c1ccc(Cc2nnc3n2N=C(c2cc(Cl)sc2Cl)CS3)cc1`, the MIC was found to be 3.12 µg/mL (≈ 6.8 µM) in assay [5]; 6.25 µg/mL (≈ 13.6 µM) in assay [1]; 6.25 µg/mL (≈ 13.6 µM) in [2]; 6.25 µg/mL (≈ 13.6 µM) in assay [3]; 6.25 µg/mL (≈ 13.6 µM) in [4]. Also, the IC50 in assay [6] and in assay [10] was more than 100 µM in each case. The result in assay [7], in [8], in assay [9] and in assay [12] was inactive. Moreover, the Activity is 47.27% in assay [11] and 25.54% in [13].

Take `CS(=O)(=O)c1ccc(Cc2nnc3n2N=C(c2cc(Cl)sc2S(N)(=O)=O)CS3)cc1`: the MIC in assay [5] amounted to 6.25 µg/mL (≈ 12.4 µM); in [1] it was 12.5 µg/mL (≈ 24.8 µM); in [2], 6.25 µg/mL (≈ 12.4 µM); in assay [3], 6.25 µg/mL (≈ 12.4 µM); in assay [4] it was 12.5 µg/mL (≈ 24.8 µM). Also, the half-inhibitory concentration (IC50) in [6] and in assay [10] was more than 100 µM throughout. Besides, the Activity is listed as 18.66% in assay [9], 35.22% in assay [11], 22.8% in assay [12] and 27.46% in assay [13].

As to `COc1cccc2c1C(=O)c1c(O)c3c(c(O)c1C2=O)C[C@@](O)(C(=O)CO)C[C@@H]3O[C@H]1C[C@H](N)[C@H](O)[C@H](C)O1` [DOXORUBICIN], the Activity in [14] and in [15] was 78.2% each time.

Turning to `CS(=O)(=O)c1ccc(Cc2nnc3n2N=C(c2ccc(-c4ccccc4)cc2)CS3)cc1`, the MIC in assay [5], in assay [1], in assay [2], in [3] and in assay [4] was 6.25 µg/mL (≈ 13.6 µM) each time. Moreover, the IC50 in assay [6] and in assay [10] was 12.5 µM each time. In addition, the Activity in assay [9] is given as 60.19%; in assay [11] it was 74.77%; in [12], 58.2%; in [13], 67.93%.

In the case of `CS(=O)(=O)c1ccc(Cc2nnc3n2N=C(c2cc(Cl)cc4c2-c2ccc(Cl)cc2C4)CS3)cc1`, the MIC in assay [5] came to 6.25 µg/mL (≈ 11.5 µM); in assay [1], 6.25 µg/mL (≈ 11.5 µM); in assay [2], 6.25 µg/mL (≈ 11.5 µM); in assay [3] it was 3.12 µg/mL (≈ 5.77 µM); in assay [4], 12.5 µg/mL (≈ 23.1 µM). The IC50 in assay [6] and in [10] was 100 µM in each case. For the same compound, the Activity in [9] is listed as 44.8%; in assay [11], 50.33%; in [12], 41.05%; in assay [13], 43.12%.

In the case of `CS(=O)(=O)c1ccc(Cc2nnc3n2N=C(c2ccc(Cl)cc2Cl)CS3)cc1`, the MIC in [5] stood at 6.25 µg/mL (≈ 13.8 µM); in assay [1], 6.25 µg/mL (≈ 13.8 µM); in assay [2], 3.12 µg/mL (≈ 6.89 µM); in assay [3], 6.25 µg/mL (≈ 13.8 µM); in assay [4], 12.5 µg/mL (≈ 27.6 µM). Moreover, the concentration for half-maximal inhibition (IC50) in assay [6] and in [10] was more than 100 µM throughout. Further, the Activity in assay [9] stood at 24.19%; in assay [11], 30.99%; in assay [12] it was 27.99%; in assay [13] it was 27.33%.

On to `CS(=O)(=O)c1ccc(Cc2nnc3n2N=C(c2ccccc2)CS3)cc1`, for which the MIC in assay [5] worked out at 25 µg/mL (≈ 65 µM); in assay [1] it was 6.25 µg/mL (≈ 16.3 µM); in assay [2], 6.25 µg/mL (≈ 16.3 µM); in assay [3], 6.25 µg/mL (≈ 16.3 µM); in assay [4], 6.25 µg/mL (≈ 16.3 µM). In addition, the IC50 in assay [6] and in [10] was 25 µM throughout. Besides, the Activity in [9] came to 50.95%; in assay [11] it was 55.51%; in assay [12] it was 41.97%; in assay [13], 46.73%.

On to `OC(Cn1cncn1)(Cn1cncn1)c1ccc(F)cc1F` [FLUCONAZOLE], for which, in assay [5], the MIC came to 0.8 µg/mL (≈ 2.61 µM).

In the case of `Cc1ccc(C2=Nn3c(Cc4ccc(S(C)(=O)=O)cc4)nnc3SC2)cc1`, the MIC came to 1.56 µg/mL (≈ 3.92 µM) in [5]; 12.5 µg/mL (≈ 31.4 µM) in [1]; 12.5 µg/mL (≈ 31.4 µM) in assay [2]; 12.5 µg/mL (≈ 31.4 µM) in [3]; 12.5 µg/mL (≈ 31.4 µM) in assay [4]. For the same compound, the IC50 in [6] and in [10] was more than 100 µM throughout. Besides, the outcome in assay [8] and in [12] was inactive. Further, the Activity in [9] was 1.26%; in assay [11] it was 38.53%; in assay [13], 37.91%.

In the case of `CS(=O)(=O)c1ccc(Cc2nnc3n2N=C(c2ccc(O)c(C(N)=O)c2)CS3)cc1`, the MIC in [5] came out at 3.12 µg/mL (≈ 7.05 µM); in [1] it was 3.12 µg/mL (≈ 7.05 µM); in [2], 6.25 µg/mL (≈ 14.1 µM); in assay [3], 6.25 µg/mL (≈ 14.1 µM); in [4], 12.5 µg/mL (≈ 28.2 µM). Also, the IC50 in assay [6] and in assay [10] was more than 100 µM each time. For the same compound, the Activity in assay [9] amounted to 24.66%; in [11] it was 37.08%; in assay [12], 24.81%; in [13] it was 33.06%.

Regarding `CS(=O)(=O)c1ccc(Cc2nnc3n2N=C(c2cc4ccccc4c(=O)o2)CS3)cc1`, the minimal inhibitory concentration (MIC) in assay [5] came to 3.12 µg/mL (≈ 6.91 µM); in assay [1], 6.25 µg/mL (≈ 13.8 µM); in assay [2] it was 6.25 µg/mL (≈ 13.8 µM); in [3], 6.25 µg/mL (≈ 13.8 µM); in assay [4] it was 6.25 µg/mL (≈ 13.8 µM). The half-maximal inhibitory concentration (IC50) in assay [6] and in assay [10] was more than 100 µM in each case. Besides, the Activity in assay [9] is listed as 25.58%; in assay [11], 10.63%; in [12] it was 22.43%; in [13], 14.86%.
